Drawing on ChEMBL document CHEMBL1133660, “A potential melanoma tracer: synthesis, radiolabeling, and biodistribution in mice of a new nitridotechnetium bis(aminothiol) derivative pharmacomodulated by a N-(diethylaminoethyl)benzamide” (J Med Chem, 2000), this text covers logP, ID/g and Tumor/liver ratio for 3 molecules.

Data set [1] can be described thus: (§1) Partition coefficient (logP). The class given is physicochemical. As to conditions: octanol/water. Put shortly: (§2)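 Partition between octanol and pH 7.4 Tris buffer, reported as log P.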
Data set [2] is described as follows: as §1. Particulars: octanol/water. The class given is physicochemical. Put shortly:
as §2
This is another data set of the same source.

The species named for data set [3] is Mus musculus. Put plainly: Tissue biodistribution of the syn isomer in the B16 murine melanoma tumor in mice at 1 hour. The class given is ADME, organism-based. As to conditions: in vivo. The method, boiled down:
(§3)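 Male C57BL/6 J1 co mice given 5 × 10^5 viable B16 melanoma cells subcutaneously; tumors palpable after 10 days. 0.74 MBq 99mTc-labeled complex injected iv via tail vein. n = 3 per time point; sacrifice by exsanguination at 5 min, 15 min, 1, 3, 6 and 24 h. Tissues weighed and γ-counted; results as % injected dose/gram of tissue.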

The species named for data set [4] is Mus musculus. Put plainly: Tissue biodistribution of the syn isomer in the B16 murine melanoma tumor in mice at 24 hours. The class given is ADME, organism-based. Particulars: in vivo. The method, boiled down:
as §3

The species entered for data set [5] is Mus musculus. Nature of the data set: Tissue biodistribution of the syn isomer in the B16 murine melanoma tumor in mice at 3 hours. Type of data set: ADME, organism-based. As to conditions: in vivo. The method, boiled down: as §3
The species entered for data set [6] is Mus musculus. Nature of the data set: Tissue biodistribution of the syn isomer in the B16 murine melanoma tumor in mice at 6 hours. Particulars: in vivo. The class given is ADME, organism-based. Put shortly: as §3
Data set [7] can be described thus: Tumor / liver ratio observed after 3 hours of injection. Type of data set: ADME, tissue-based.
Data set [8] is described as follows: Tumor / liver ratio observed after 6 hours of injection. The class given is ADME.
The nature of data set [9]: Tumor / liver ratio observed after 1 hour of injection. Type of data set: ADME, tissue-based.
Data set [10] in a line: Tumor / liver ratio observed after 24 hours of injection. Type of data set: ADME, tissue-based.

A word on the logP: it is the decadic logarithm of the partition coefficient of the neutral form, usually between octanol and water. High values mean higher lipophilicity, low ones lower lipophilicity.

`CCN(CC)CCNC(=O)c1ccc(COCC(CNCC(C)(C)S)NCC(C)(C)S)cc1` (stereo not drawn): the logP is -0.3 in data set [1] and -0.45 in [2].
In the case of `CCN(CC)CCNC(=O)c1ccc([125I])cc1`, the ID/g was 6.75% in the data set listed under Mus musculus [3], 0.79% in the data set listed under Mus musculus [4], 3.85% in the data set listed under Mus musculus [5] and 3.53% in the data set filed under Mus musculus [6]. In addition, the Tumor/liver ratio in data set [7] came to 1.05; in data set [8], 3.71; in data set [9] it was 1.12; in data set [10], 4.94.
Take “(TcN-BAT)nitridotechnetium complex of bis(aminoethanethiol)”: the ID/g in the data set filed under Mus musculus [3] came out at 0.75%; in the data set listed under Mus musculus [4] it was 0.04%; in the data set listed under Mus musculus [5], 0.2%; in the data set listed under Mus musculus [6], 0.11%. The Tumor/liver ratio in [7] is 0.1; in data set [8] it was 0.1; in [9], 0.18; in data set [10] it was 0.06.
